The source made the active and inactive calls. The calls are words filed in the database; no cut-off is given here.
Experiments:
[1] = system: Lipid bilayer; assay: Binding affinity to DPH-labeled liposomal membrane without cholesterol assessed as increase in membrane fluidity by measuring decrease in DPH fluorescence polarization after 5 mins by spectrofluorometry
In short: (§1)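 Fresh DPH-labeled liposomes (ethanol injection into HEPES pH 7.4 with NaCl/KCl) contained 0–45 mol% cholesterol, with the remaining lipids POPC/POPE/CL/POPS/POPI/SM at 25:16:10:3:3:3. Enantiomer pairs were tested on the same day. Each was given at 200 uM final with DMSO at 0.5% v/v, and vehicle controls matched. After 5 min at 37 °C, DPH fluorescence polarization was measured. Values are % polarization change relative to control, mean ± SEM, n=7.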

[2] = system: Lipid bilayer; assay: Binding affinity to DPH-labeled liposomal membrane containing 40 mol% cholesterol assessed as increase in membrane fluidity by measuring decrease in DPH fluorescence polarization at 200 uM after 5 mins by spectrofluorometry; in short: as §1
[3] = system: Lipid bilayer; assay: Binding affinity to DPH-labeled liposomal membrane containing 20 mol% cardiolipin 40 mol% cholesterol assessed as increase in membrane fluidity by measuring decrease in DPH fluorescence polarization at 200 uM after 5 mins by spectrofluorometry
In short: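 DPH-labeled liposomes made by ethanol injection (10 mM total lipid, 50 uM DPH in the injected stock) into 10 mM HEPES pH 7.4 with 125 mM NaCl and 25 mM KCl. Membranes held 0 or 20 mol% cardiolipin, with or without 40 mol% cholesterol, and POPC/POPE/POPS/POPI/SM at 25:16:3:3:3. Drug was added at 200 uM final in 0.5% DMSO, incubated 37 °C for 5 min, and DPH polarization read. Results are % change vs DMSO control, mean ± SEM, n=7.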

[4] = system: Lipid bilayer; assay: Increase in membrane fluidity in DPH-labeled liposomal membrane containing 20 mol% cardiolipin 40 mol% cholesterol assessed as change in DPH fluorescence polarization at 200 uM after 5 mins by spectrofluorometry relative to liposome without cardiolipin
[5] = system: Lipid bilayer; assay: Binding affinity to DPH-labeled liposomal membrane containing 5 to 45 mol% cholesterol assessed as increase in membrane fluidity by measuring decrease in DPH fluorescence polarization after 5 mins by spectrofluorometry; in short: as §1
[6] = system: Lipid bilayer; assay: Increase in membrane fluidity in DPH-labeled liposomal membrane containing 40 mol% cholesterol assessed as change in DPH fluorescence polarization at 200 uM after 5 mins by spectrofluorometry relative to control; assay type: cell membranes; in short: as §1
[7] = species on record: Canis familiaris; assay: Cardiotoxicity in dog assessed as total plasma concentration causing cardiovascular collapse measured after 20 mins; assay type: toxicity, organism-based, Canis lupus familiaris
[8] = species on record: Canis familiaris; assay: Cardiotoxicity in dog assessed as free plasma concentration causing cardiovascular collapse measured after 20 mins; assay type: toxicity, organism-based, Canis lupus familiaris

CCCCN1CCCC[C@@H]1C(=O)Nc1c(C)cccc1C was tested, and the Activity [1] was “Active”, the Activity [2] was “Active” and the Activity [3] was “Active”. For the same compound, the fold change (FC) [4] was 3.7 and the Activity [5] was “Active”.
CCCCN1CCCCC1C(=O)Nc1c(C)cccc1C (racemic) [BUPIVACAINE] was tested, and the fold change (FC) [6] was 1.7, the Activity [1] was “Active” and the Activity [7] was 39 µM. The Activity [2] was “Active”, the Activity [3] was “Active” and the Activity [5] was “Active”. For the same compound, the Activity [8] was 10 µM.
CCCCN1CCCC[C@H]1C(=O)Nc1c(C)cccc1C [LEVOBUPIVACAINE] was tested, and the fold change (FC) [6] was 1.4, the Activity [1] was “Active” and the Activity [7] was 49 µM. The Activity [2] was “Active”, the Activity [3] was “Active” and the fold change (FC) [4] was 3.7. It also gave an Activity [8] of 17 µM.
Work on CCCN1CCCC[C@H]1C(=O)Nc1c(C)cccc1C [ROPIVACAINE] yielded a fold change (FC) [6] of 1, an Activity [7] of 64 µM and an Activity [8] of 36 µM.
